Where two headings read alike, the source gives them in different places.
Tests used:
Safety and tolerability = type: in vivo, human (healthy adult participants)
How it was run: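 Healthy adults received single 100-mg oral doses of 4×25-mg tablets, either fasted, after a high-fat meal, or after five evening doses of rabeprazole 20 mg. Safety was monitored by physical examination, laboratory tests, ECG, concomitant medication review, and AE frequency and severity. The safety population comprised all participants receiving ≥1 dose of study medication.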

[1] = cited from earlier work
[2] = both acetate and freebase forms, cited from earlier work
[3] = type: in vivo, human (healthy adult participants); details: for AUC(0-inf) / AUC(0-t) / Cmax / half-life / Tmax: human, plasma, po; for Tmax: median (range)
[4] = Treatment A: 100-mg tablets, fasted, n = 24
[5] = Treatment B: 100-mg tablets + high-fat meal, n = 23
[6] = Treatment C: 100-mg tablets + rabeprazole 20 mg, n = 23
[7] = Treatment D: 100-mg oral solution, n = 24
[8] = 100-mg oral solution (test) versus 100-mg tablets (reference)
[9] = 100-mg tablets + high-fat meal (test) versus 100-mg tablets (reference)
[10] = 100-mg tablets + rabeprazole 20-mg (test) versus 100-mg tablets (reference)

C[C@H]1Oc2cc(cnc2N)-c2c(nn(C)c2C#N)CN(C)C(=O)c2ccc(F)cc21 [Lorlatinib, (10R)‐7‐amino‐12‐fluoro‐2,10,16‐trimethyl‐15‐oxo‐10,15,16,17‐tetrahydro‐2H‐8,4‐(metheno)pyrazolo[4,3‐h][2,5,11]‐benzoxadiazacyclotetradecine‐3‐carbonitrile]
Participants with any serious treatment-related AE (Safety and tolerability; [4]): 0 n (%)
Participants with any treatment-emergent AE (Safety and tolerability; [4]): 19 (79) n (%)
Participants with any treatment-related AE (Safety and tolerability; [4]): 19 (79) n (%)
Treatment-related AE: Acne (Safety and tolerability; [4]): 4 (17) n (%)
Treatment-related AE: Diarrhea (Safety and tolerability; [4]): 3 (13) n (%)
Treatment-related AE: First-degree AV block (Safety and tolerability; [4]): 5 (21) n (%)
Treatment-related AE: Headache (Safety and tolerability; [4]): 7 (29) n (%)
Participants with any serious treatment-related AE (Safety and tolerability; [5]): 0 n (%)
Participants with any treatment-emergent AE (Safety and tolerability; [5]): 15 (65) n (%)
Participants with any treatment-related AE (Safety and tolerability; [5]): 15 (65) n (%)
Treatment-related AE: Acne (Safety and tolerability; [5]): 2 (9) n (%)
Treatment-related AE: Diarrhea (Safety and tolerability; [5]): 1 (4) n (%)
Treatment-related AE: First-degree AV block (Safety and tolerability; [5]): 2 (9) n (%)
Treatment-related AE: Headache (Safety and tolerability; [5]): 4 (17) n (%)
Participants with any serious treatment-related AE (Safety and tolerability; [6]): 0 n (%)
Participants with any treatment-emergent AE (Safety and tolerability; [6]): 19 (83) n (%)
Participants with any treatment-related AE (Safety and tolerability; [6]): 19 (83) n (%)
Treatment-related AE: Acne (Safety and tolerability; [6]): 2 (9) n (%)
Treatment-related AE: Diarrhea (Safety and tolerability; [6]): 2 (9) n (%)
Treatment-related AE: First-degree AV block (Safety and tolerability; [6]): 4 (17) n (%)
Treatment-related AE: Headache (Safety and tolerability; [6]): 7 (30) n (%)
Participants with any serious treatment-related AE (Safety and tolerability; [7]): 0 n (%)
Participants with any treatment-emergent AE (Safety and tolerability; [7]): 16 (67) n (%)
Participants with any treatment-related AE (Safety and tolerability; [7]): 16 (67) n (%)
Treatment-related AE: Acne (Safety and tolerability; [7]): 4 (17) n (%)
Treatment-related AE: Diarrhea (Safety and tolerability; [7]): 2 (8) n (%)
Treatment-related AE: First-degree AV block (Safety and tolerability; [7]): 3 (13) n (%)
Treatment-related AE: Headache (Safety and tolerability; [7]): 6 (25) n (%)
Deaths during the study (Safety and tolerability; all treatment periods): no deaths
Participants with serious or severe treatment-related AEs (Safety and tolerability; all treatment periods): No participants
AEs mild in severity (of all AEs) (Safety and tolerability; all treatment periods, remainder moderate): 119 of 135
Geometric mean maximum plasma concentration (Cmax) ([1]; 100 mg/100 μCi [14C]lorlatinib): about 600 ng/mL
Renal clearance ([1]; 100 mg/100 μCi [14C]lorlatinib): 1.6 mL/min
Urinary excretion of unchanged lorlatinib ([1]; 100 mg/100 μCi [14C]lorlatinib): ~0.7%
Mean terminal plasma elimination half-life (t1/2) ([1]; human ADME studies): about 20 hours
Aqueous solubility ([2]; pH 7.7): 100 µg/mL
Aqueous solubility ([2]; pH <2): > 10000 µg/mL
Ratio (Test/Reference) of Adjusted Means, AUCinf [3, 8]: 107.9%
Ratio (Test/Reference) of Adjusted Means, AUClast [3, 8]: 107.8%
Ratio (Test/Reference) of Adjusted Means, Cmax [3, 8]: 129.7%
Ratio (Test/Reference) of Adjusted Means, AUCinf [3, 9]: 104.7%
Ratio (Test/Reference) of Adjusted Means, AUClast [3, 9]: 104.6%
Ratio (Test/Reference) of Adjusted Means, Cmax [3, 9]: 90.9%
Ratio (Test/Reference) of Adjusted Means, AUCinf [3, 10]: 100.9%
Ratio (Test/Reference) of Adjusted Means, AUClast [3, 10]: 99.7%
Ratio (Test/Reference) of Adjusted Means, Cmax [3, 10]: 70.7%
Adjusted geometric mean Cmax ([3]; 100-mg tablets, fasted (reference), mixed-effects model): 533.1 ng/mL
Arithmetic mean CL/F ([3]; Treatment A: single oral 100-mg dose, tablets, fasted, n = 24, mean ± SD): 11.8 ± 2.5 L/h
Geometric mean CL/F ([3]; Treatment A: single oral 100-mg dose, tablets, fasted, n = 24, value (geometric %CV)): 11.5 (24) L/h
Arithmetic mean CL/F ([3]; Treatment B: single oral 100-mg dose, tablets + high-fat meal, n = 23, mean ± SD): 11.7 ± 2.8 L/h
Geometric mean CL/F ([3]; Treatment B: single oral 100-mg dose, tablets + high-fat meal, n = 23, value (geometric %CV)): 11.4 (24) L/h
Arithmetic mean CL/F ([3]; Treatment C: single oral 100-mg dose, tablets + rabeprazole 20 mg, fasted, n = 23, mean ± SD): 11.9 ± 2.5 L/h
Geometric mean CL/F ([3]; Treatment C: single oral 100-mg dose, tablets + rabeprazole 20 mg, fasted, n = 23, value (geometric %CV)): 11.6 (24) L/h
Arithmetic mean CL/F ([3]; Treatment D: single oral 100-mg dose, oral solution, fasted, n = 24, mean ± SD): 11.0 ± 2.4 L/h
Geometric mean CL/F ([3]; Treatment D: single oral 100-mg dose, oral solution, fasted, n = 24, value (geometric %CV)): 10.7 (24) L/h
AUC(0-inf) ([3]; 100 mg, Arithmetic mean AUCinf, Treatment A: single oral 100-mg dose, tablets, fasted, n = 24, mean ± SD): 8960 ± 2380 ng·h/mL
AUC(0-inf) ([3]; 100 mg, Arithmetic mean AUCinf, Treatment B: single oral 100-mg dose, tablets + high-fat meal, n = 23, mean ± SD): 9030 ± 2280 ng·h/mL
AUC(0-inf) ([3]; 100 mg, Arithmetic mean AUCinf, Treatment D: single oral 100-mg dose, oral solution, fasted, n = 24, mean ± SD): 9620 ± 2440 ng·h/mL
AUC(0-t) ([3]; 100 mg, Arithmetic mean AUClast, Treatment A: single oral 100-mg dose, tablets, fasted, n = 24, mean ± SD): 8380 ± 1990 ng·h/mL
AUC(0-t) ([3]; 100 mg, Arithmetic mean AUClast, Treatment B: single oral 100-mg dose, tablets + high-fat meal, n = 23, mean ± SD): 8460 ± 1940 ng·h/mL
AUC(0-t) ([3]; 100 mg, Arithmetic mean AUClast, Treatment D: single oral 100-mg dose, oral solution, fasted, n = 24, mean ± SD): 8990 ± 2040 ng·h/mL
Cmax ([3]; 100 mg, Arithmetic mean Cmax, Treatment A: single oral 100-mg dose, tablets, fasted, n = 24, mean ± SD): 559 ± 115 ng/mL
Cmax ([3]; 100 mg, Arithmetic mean Cmax, Treatment D: single oral 100-mg dose, oral solution, fasted, n = 24, mean ± SD): 722 ± 185 ng/mL
half-life ([3]; 100 mg, Arithmetic mean t1/2, Treatment A: single oral 100-mg dose, tablets, fasted, n = 24, mean ± SD): 24.2 ± 5.2 h
half-life ([3]; 100 mg, Arithmetic mean t1/2, Treatment B: single oral 100-mg dose, tablets + high-fat meal, n = 23, mean ± SD): 23.7 ± 6 h
half-life ([3]; 100 mg, Arithmetic mean t1/2, Treatment D: single oral 100-mg dose, oral solution, fasted, n = 24, mean ± SD): 24.1 ± 5.4 h
AUC(0-inf) ([3]; 100 mg, Geometric mean AUCinf, Treatment A: single oral 100-mg dose, tablets, fasted, n = 24, value (geometric %CV)): 8710 ng·h/mL
AUC(0-inf) ([3]; 100 mg, Geometric mean AUCinf, Treatment B: single oral 100-mg dose, tablets + high-fat meal, n = 23, value (geometric %CV)): 8780 ng·h/mL
AUC(0-inf) ([3]; 100 mg, Geometric mean AUCinf, Treatment D: single oral 100-mg dose, oral solution, fasted, n = 24, value (geometric %CV)): 9360 ng·h/mL
AUC(0-t) ([3]; 100 mg, Geometric mean AUClast, Treatment B: single oral 100-mg dose, tablets + high-fat meal, n = 23, value (geometric %CV)): 8260 ng·h/mL
AUC(0-t) ([3]; 100 mg, Geometric mean AUClast, Treatment D: single oral 100-mg dose, oral solution, fasted, n = 24, value (geometric %CV)): 8790 ng·h/mL
Cmax ([3]; 100 mg, Geometric mean Cmax, Treatment A: single oral 100-mg dose, tablets, fasted, n = 24, value (geometric %CV)): 548 ng/mL
Cmax ([3]; 100 mg, Geometric mean Cmax, Treatment B: single oral 100-mg dose, tablets + high-fat meal, n = 23, value (geometric %CV)): 489 ng/mL
Cmax ([3]; 100 mg, Geometric mean Cmax, Treatment D: single oral 100-mg dose, oral solution, fasted, n = 24, value (geometric %CV)): 705 ng/mL
Tmax ([3]; 100 mg, Treatment B: single oral 100-mg dose, tablets + high-fat meal, n = 23): 2 h
Tmax ([3]; 100 mg, Treatment D: single oral 100-mg dose, oral solution, fasted, n = 24): 1 h
AUC(0-inf) ([3]; Arithmetic mean AUCinf, Treatment C: single oral 100-mg dose, tablets + rabeprazole 20 mg, fasted, n = 23, mean ± SD): 8880 ± 2430 ng·h/mL
AUC(0-t) ([3]; Arithmetic mean AUClast, Treatment C: single oral 100-mg dose, tablets + rabeprazole 20 mg, fasted, n = 23, mean ± SD): 8190 ± 1930 ng·h/mL
Cmax ([3]; Arithmetic mean Cmax, Treatment C: single oral 100-mg dose, tablets + rabeprazole 20 mg, fasted, n = 23, mean ± SD): 398 ± 114 ng/mL
AUC(0-inf) ([3]; Geometric mean AUCinf, Treatment C: single oral 100-mg dose, tablets + rabeprazole 20 mg, fasted, n = 23, value (geometric %CV)): 8630 ng·h/mL
AUC(0-t) ([3]; Geometric mean AUClast, Treatment C: single oral 100-mg dose, tablets + rabeprazole 20 mg, fasted, n = 23, value (geometric %CV)): 8010 ng·h/mL
Cmax ([3]; Geometric mean Cmax, Treatment C: single oral 100-mg dose, tablets + rabeprazole 20 mg, fasted, n = 23, value (geometric %CV)): 383 ng/mL
Tmax ([3]; Treatment C: single oral 100-mg dose, tablets + rabeprazole 20 mg, fasted, n = 23): 2 h
Higher Cmax with the oral solution than with the tablet formulation ([3]; single 100-mg oral dose, fasted): ~30%

Source: article PMC9292600 (Clinical Pharmacology in Drug Development, 2021)
